Reference: ChEMBL document CHEMBL3098102, “1,2,3-Triazole-derived naphthalimides as a novel type of potential antimicrobial agents: synthesis, antimicrobial activity, interaction with calf thymus DNA and human serum albumin” (Bioorg Med Chem Lett, 2014)
In brackets after ≈: the same amount, converted by molar mass. Activity calls are given as the source filed them. The rule behind the calls is not given here.

Assays:
[1] = system: Aspergillus flavus; assay: Ratio of fluconazole MIC to compound MIC for Aspergillus flavus after 24 hrs by two-fold serial dilution method; assay type: functional
[2] = system: Saccharomyces cerevisiae; assay: Antimicrobial activity against Saccharomyces cerevisiae by two-fold serial dilution method; assay type: functional
Procedure, shortened: (§1)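 MIC read by broth microdilution in microdilution plates.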

[3] = system: Aspergillus flavus; assay: Antimicrobial activity against Aspergillus flavus after 24 hrs by two-fold serial dilution method; assay type: functional; procedure, shortened: as §1
[4] = system: Candida albicans; assay: Antimicrobial activity against Candida albicans after 24 hrs by two-fold serial dilution method; assay type: functional; procedure, shortened: as §1
[5] = system: Shigella dysenteriae; assay: Antimicrobial activity against Shigella dysenteriae after 24 hrs by two-fold serial dilution method; assay type: functional
[6] = system: Pseudomonas aeruginosa; assay: Antimicrobial activity against Pseudomonas aeruginosa after 24 hrs by two-fold serial dilution method; assay type: functional; procedure, shortened: as §1
[7] = system: Escherichia coli; assay: Antimicrobial activity against Escherichia coli DH52 after 24 hrs by two-fold serial dilution method; assay type: functional; settings: DH52, 24 h
[8] = Antimicrobial activity against Bacillus proteus after 24 hrs by two-fold serial dilution method; assay type: functional; procedure, shortened: as §1
[9] = system: Micrococcus luteus; assay: Antimicrobial activity against Micrococcus luteus ATCC 4698 after 24 hrs by two-fold serial dilution method; assay type: functional; settings: ATCC 4698, 24 h
[10] = system: Bacillus subtilis; assay: Antimicrobial activity against Bacillus subtilis after 24 hrs by two-fold serial dilution method; assay type: functional; procedure, shortened: as §1
[11] = system: Staphylococcus aureus; assay: Antimicrobial activity against methicillin-resistant Staphylococcus aureus N315 after 24 hrs by two-fold serial dilution method; assay type: functional; settings: N315, 24 h
[12] = system: Staphylococcus aureus; assay: Antimicrobial activity against Staphylococcus aureus ATCC 25923 after 24 hrs by two-fold serial dilution method; assay type: functional; settings: ATCC 25923, 24 h
[13] = system: DNA; assay: Competitive binding affinity to calf thymus DNA at 0.25 to 2 x 10^-5 mol/L by UV spectroscopy in presence of neutral red; assay type: nucleic-acid assay; settings: Bos taurus
[14] = system: DNA; assay: Binding affinity to calf thymus DNA by UV-vis spectroscopy; assay type: nucleic-acid assay; settings: Bos taurus
Procedure, shortened: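 UV-vis absorption spectra of calf thymus DNA recorded with increasing concentrations of test compound. The DNA band at 260 nm was monitored for changes in intensity and wavelength.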

[15] = system: Escherichia coli; assay: Ratio of chloromycin MIC to compound MIC for Escherichia coli DH52 after 24 hrs by two-fold serial dilution method; assay type: functional

SMILES	Ratio [1]	MIC [2] [µg/mL]	MIC [3] [µg/mL]	MIC [4] [µg/mL]	MIC [5] [µg/mL]	MIC [6] [µg/mL]	MIC [7] [µg/mL]	MIC [8] [µg/mL]	MIC [9] [µg/mL]	MIC [10] [µg/mL]	MIC [11] [µg/mL]	MIC [12] [µg/mL]	Activity [13]	K [14] [×10⁴ L/mol]	Ratio [15]
CCCCCCCCn1cc(CN(Cc2cn(CCCCCCCC)nn2)N2C(=O)c3cccc4c(Br)ccc(c34)C2=O)nn1	16	> 512	16 (≈ 23.6 µM)	> 512	> 512	512 (≈ 756 µM)	512 (≈ 756 µM)	> 512	> 512	> 512	> 512	> 512			
CCCCCCCCn1cc(CN(Cc2cn(CCCCCCCC)nn2)N2C(=O)c3cccc4c(Br)ccc(c34)C2=O)nn1.Cl.Cl	16	> 512	16	> 512	> 512	512	512	512	> 512	> 512	> 512	> 512			
O=C1c2cccc3c(Br)ccc(c23)C(=O)N1N(Cc1cn(Cc2ccc(Cl)c(Cl)c2)nn1)Cc1cn(Cc2ccc(Cl)c(Cl)c2)nn1													Active	2.34	
Cl.Cl.Cl.Cl.O=C1c2cccc3c(Br)ccc(c23)C(=O)N1N(Cc1cn(Cc2ccccc2Cl)nn1)Cc1cn(Cc2ccccc2Cl)nn1		> 512	> 512	64	> 512	> 512	4	> 512	128	> 512	512	> 512			2
O=C1c2cccc3c(Br)ccc(c23)C(=O)N1N(Cc1cn(Cc2cccc(Cl)c2)nn1)Cc1cn(Cc2cccc(Cl)c2)nn1		64 (≈ 91.1 µM)	> 512	64 (≈ 91.1 µM)	> 512	64 (≈ 91.1 µM)	2 (≈ 2.85 µM)	> 512	> 512	256 (≈ 364 µM)	> 512	256 (≈ 364 µM)			2
O=C1c2cccc3c(Br)ccc(c23)C(=O)N1N(Cc1cn(Cc2ccc(Cl)cc2)nn1)Cc1cn(Cc2ccc(Cl)cc2)nn1		> 512	> 512	> 512	256 (≈ 364 µM)	512 (≈ 729 µM)	2 (≈ 2.85 µM)	> 512	64 (≈ 91.1 µM)	256 (≈ 364 µM)	> 512	> 512			2
O=C1c2cccc3c(Br)ccc(c23)C(=O)N1N(Cc1cn(Cc2ccc(Cl)cc2Cl)nn1)Cc1cn(Cc2ccc(Cl)cc2Cl)nn1		> 512	32 (≈ 41.5 µM)	> 512	> 512	> 512	8 (≈ 10.4 µM)	> 512	256 (≈ 332 µM)	> 512	> 512	> 512			2
Cl.Cl.Cl.Cl.O=C1c2cccc3c(Br)ccc(c23)C(=O)N1N(Cc1cn(Cc2cccc(Cl)c2)nn1)Cc1cn(Cc2cccc(Cl)c2)nn1		64	> 512	16	512	64	2	512	> 512	256	256	256			2
Cl.Cl.Cl.Cl.Cl.Cl.O=C1c2cccc3c(Br)ccc(c23)C(=O)N1N(Cc1cn(Cc2ccc(Cl)cc2Cl)nn1)Cc1cn(Cc2ccc(Cl)cc2Cl)nn1		> 512	32	> 512	> 512	> 512	4	> 512	256	> 512	> 512	> 512			2
